# Measurements published in ChEMBL document CHEMBL4177580, “New 5-HT1A, 5HT2A and 5HT2C receptor ligands containing a picolinic nucleus: Synthesis, in vitro and in vivo pharmacological evaluation” (Bioorg Med Chem, 2017).
# Calls of active or inactive are those of the source.
# How the values were obtained:
# Mus musculus [1] = assay: Antidepressant-like activity in Swiss albino mouse assessed as reduction in immobility time at 1.875 mg/kg, ip dosed 1 hr before test by forced swimming test; format: functional, organism-based
# Method in brief: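 Male Swiss albino mice (18–24 g), compound i.p. in 0.1% DMSO/0.5% methylcellulose 1 h pre-test. Porsolt swim: cylinder 25 cm high, 10 cm diameter, 10 cm water at 23–25°C, 6 min session; immobility scored over last 4 min. Blind observer; one-way ANOVA with Dunnett's; mean ± SEM.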
# Mus musculus [2] = assay: Toxicity in Swiss albino mouse assessed as reduction in spontaneous locomotor activity at 60 mg/kg, ip dosed 60 mins before test and measured after 30 mins; format: organism-based; conditions: in vivo, 0.5 h
# Method in brief: (§1)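 Spontaneous locomotion: mice dosed i.p. 60 min before being placed individually in an actometer for 30 min. Distance travelled read at 6 and 30 min. Cages cleaned with 70% ethanol between animals. One-way ANOVA with Dunnett's; mean ± SEM of one experiment.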
# Mus musculus [3] = assay: Toxicity in Swiss albino mouse assessed as induction of impairment of motor coordination by measuring reduction in time spent on rota-rod at 30 mg/kg, ip dosed 60 mins before test by rotarod test; format: organism-based; conditions: in vivo, 1 h
# Method in brief: (§2)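 Rotarod in male Swiss mice, i.p. dosing 60 min pre-test: impairment is inability to stay 1 min on a rod turning at 18 rpm, after 3 days of daily training. Mean ± SEM of 2 independent experiments; one-way ANOVA with Dunnett's.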
# Mus musculus [4] = assay: Toxicity in Swiss albino mouse assessed as reduction in spontaneous locomotor activity at 30 mg/kg, ip dosed 60 mins before test and measured after 6 mins; format: organism-based; conditions: in vivo, 0.1 h; method in brief: as §1
# Mus musculus [5] = assay: Toxicity in Swiss albino mouse assessed as reduction in spontaneous locomotor activity at 15 mg/kg, ip dosed 60 mins before test and measured after 30 mins; format: organism-based; conditions: in vivo, 0.5 h; method in brief: as §1
# Mus musculus [6] = assay: Toxicity in Swiss albino mouse assessed as effect on motor coordination at 1.875 to 7.5 mg/kg, ip dosed 60 mins before test by Chimney test; format: organism-based; conditions: in vivo, 1 h, in the assay text read “3.75 to 60 mg/kg” for “1.875 to 7.5 mg/kg”
# Method in brief: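 Chimney test in male Swiss mice after i.p. dosing 60 min earlier: impairment defined as failure to climb backwards up a tube (3 cm inner diameter, 25 cm long) within 60 s. Animals pre-trained once daily for 3 days. One-way ANOVA with Dunnett's.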
# Mus musculus [7] = assay: Anxiolytic-like activity in Swiss albino mouse assessed as increase in time spent in open arms at 1.875 to 7.5 mg/kg measured for 5 mins test period by elevated plus maze test; format: functional, organism-based
# [8] = biological target: T1, Adrenergic receptor alpha-1 (Rattus norvegicus, UniProt P15823+P23944+P43140); assay: Displacement of [3H]prazosin from adrenergic alpha1 receptor in rat cerebral cortex
# T1 sequence (P15823 whole entry): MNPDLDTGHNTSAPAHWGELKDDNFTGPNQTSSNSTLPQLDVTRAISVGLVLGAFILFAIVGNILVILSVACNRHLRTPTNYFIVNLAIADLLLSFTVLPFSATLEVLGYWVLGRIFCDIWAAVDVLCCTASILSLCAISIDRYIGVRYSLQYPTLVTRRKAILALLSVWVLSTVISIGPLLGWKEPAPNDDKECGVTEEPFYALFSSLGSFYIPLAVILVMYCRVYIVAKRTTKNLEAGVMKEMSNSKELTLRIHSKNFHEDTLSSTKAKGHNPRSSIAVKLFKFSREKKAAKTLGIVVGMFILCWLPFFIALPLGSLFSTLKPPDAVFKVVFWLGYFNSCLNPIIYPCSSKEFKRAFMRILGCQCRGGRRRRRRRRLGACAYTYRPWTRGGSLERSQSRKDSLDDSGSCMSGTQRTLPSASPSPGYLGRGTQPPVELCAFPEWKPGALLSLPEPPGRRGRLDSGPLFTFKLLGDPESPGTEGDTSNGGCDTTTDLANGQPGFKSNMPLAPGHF
# T1 sequence (P23944 whole entry): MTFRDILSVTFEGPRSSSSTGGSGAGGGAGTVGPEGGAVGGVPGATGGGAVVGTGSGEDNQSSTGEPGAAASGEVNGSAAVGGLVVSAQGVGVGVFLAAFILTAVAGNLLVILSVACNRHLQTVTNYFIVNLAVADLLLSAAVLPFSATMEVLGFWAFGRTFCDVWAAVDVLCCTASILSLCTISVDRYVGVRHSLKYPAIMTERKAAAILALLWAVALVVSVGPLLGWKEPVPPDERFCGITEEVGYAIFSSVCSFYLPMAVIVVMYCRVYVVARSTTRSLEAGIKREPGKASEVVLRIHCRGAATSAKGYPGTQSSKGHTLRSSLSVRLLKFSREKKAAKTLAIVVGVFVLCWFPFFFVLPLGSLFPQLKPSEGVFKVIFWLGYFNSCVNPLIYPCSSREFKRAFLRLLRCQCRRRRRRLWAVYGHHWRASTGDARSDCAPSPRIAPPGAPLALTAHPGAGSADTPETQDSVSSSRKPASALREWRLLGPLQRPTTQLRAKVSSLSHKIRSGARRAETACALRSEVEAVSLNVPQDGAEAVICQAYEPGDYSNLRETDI
# T1 sequence (P43140 whole entry): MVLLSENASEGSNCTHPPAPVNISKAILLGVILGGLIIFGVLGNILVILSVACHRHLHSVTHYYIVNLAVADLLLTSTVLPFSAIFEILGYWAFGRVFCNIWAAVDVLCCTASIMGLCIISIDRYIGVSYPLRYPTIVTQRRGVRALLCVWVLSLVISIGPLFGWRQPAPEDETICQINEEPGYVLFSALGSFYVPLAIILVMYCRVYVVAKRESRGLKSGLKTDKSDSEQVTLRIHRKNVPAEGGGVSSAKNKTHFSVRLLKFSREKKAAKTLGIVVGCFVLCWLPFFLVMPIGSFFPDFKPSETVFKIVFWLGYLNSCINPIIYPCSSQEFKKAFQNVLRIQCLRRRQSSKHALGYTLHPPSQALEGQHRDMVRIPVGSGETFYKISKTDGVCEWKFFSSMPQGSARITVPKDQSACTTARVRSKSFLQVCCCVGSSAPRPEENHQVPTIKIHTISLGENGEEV
# Mus musculus [9] = assay: Toxicity in Swiss albino mouse assessed as reduction in spontaneous locomotor activity at 30 mg/kg, ip dosed 60 mins before test and measured after 30 mins; format: organism-based; conditions: in vivo, 0.5 h; method in brief: as §1
# Mus musculus [10] = assay: Toxicity in Swiss albino mouse assessed as induction of impairment of motor coordination by measuring reduction in time spent on rota-rod at 60 mg/kg, ip dosed 60 mins before test by rotarod test; format: organism-based; conditions: in vivo, 1 h; method in brief: as §2
# Mus musculus [11] = assay: Toxicity in Swiss albino mouse assessed as reduction in spontaneous locomotor activity at 60 mg/kg, ip dosed 60 mins before test and measured after 6 mins; format: organism-based; conditions: in vivo, 0.1 h; method in brief: as §1
# Mus musculus [12] = assay: Induction of hypothermia in Swiss albino mouse assessed as reduction in body temperature at 15 mg/kg, ip measured after 120 mins post dose; format: functional, organism-based
# Method in brief: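 Normothermic male Swiss mice; rectal thermistor readings over 180 min. Baseline is the mean of readings 60 and 30 min before dosing; readings at 30, 60, 90, 120 min post-injection; Δt = tf − ti. Test compounds i.p. (DMSO/methylcellulose); 8-OH-DPAT (5 mg/kg) and WAY 100635 (0.1 mg/kg) s.c. in water. Two-way ANOVA, Bonferroni.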
# Mus musculus [13] = assay: Toxicity in Swiss albino mouse assessed as reduction in spontaneous locomotor activity at 1.875 mg/kg, ip dosed 60 mins before test; format: organism-based; conditions: in vivo, 1 h; method in brief: as §1
# D(2) dopamine receptor = D(2) dopamine receptor (Homo sapiens, UniProt P14416); assay: Displacement of [3H]methyl-spiperone from human recombinant dopamine D2 receptor expressed in HEK293 cells; format: cell-based
# Sequence of D(2) dopamine receptor (P14416 whole entry): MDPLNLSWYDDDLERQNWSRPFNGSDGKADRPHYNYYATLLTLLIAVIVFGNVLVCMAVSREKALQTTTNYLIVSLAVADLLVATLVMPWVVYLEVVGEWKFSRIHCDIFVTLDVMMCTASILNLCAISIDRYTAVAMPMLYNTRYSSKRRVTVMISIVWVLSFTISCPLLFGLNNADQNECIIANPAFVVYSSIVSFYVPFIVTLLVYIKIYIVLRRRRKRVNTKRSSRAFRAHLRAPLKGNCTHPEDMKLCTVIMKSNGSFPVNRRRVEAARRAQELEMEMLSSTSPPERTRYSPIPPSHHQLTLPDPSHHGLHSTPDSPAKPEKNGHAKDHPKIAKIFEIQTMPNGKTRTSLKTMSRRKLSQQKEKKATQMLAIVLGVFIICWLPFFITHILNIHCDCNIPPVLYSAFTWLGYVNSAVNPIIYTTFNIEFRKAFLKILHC
structure (smiles),measurement,setting,value
O=C(NCCN1CCN(c2ccc(Cl)cc2)CC1)c1ccccn1,Activity,Mus musculus [1],Active
same,Activity,Mus musculus [2],Toxic
same,Activity,Mus musculus [3],Toxic
same,Activity,Mus musculus [4],Toxic
same,Activity,Mus musculus [5],Toxic
same,Activity,Mus musculus [6],Non-Toxic
same,Activity,Mus musculus [7],Active
same,Ki,[8],76 nM
same,Activity,Mus musculus [9],Toxic
same,Activity,Mus musculus [10],Toxic
same,Activity,Mus musculus [11],Toxic
same,Activity,Mus musculus [12],Active
same,Activity,Mus musculus [13],Non-Toxic
same,Ki,D(2) dopamine receptor,2300 nM
